Drawing on ChEMBL document CHEMBL1125581 (J Med Chem, 1991), this text covers Ki for 18 molecules.

By Ki is commonly meant a dissociation constant, usually derived from enzyme kinetics or from competition with a known ligand. Read a low Ki as higher affinity.

For the first assay, the target named is Muscarinic acetylcholine receptor M3 (Rattus norvegicus, UniProt P08483). Put plainly: Inhibition of binding of [3H]N-methylscopolamine to muscarinic acetylcholine receptor M3 of transfected rat A9L cells. Format: cell-based.
Muscarinic acetylcholine receptor M3, sequence (P08483 whole entry): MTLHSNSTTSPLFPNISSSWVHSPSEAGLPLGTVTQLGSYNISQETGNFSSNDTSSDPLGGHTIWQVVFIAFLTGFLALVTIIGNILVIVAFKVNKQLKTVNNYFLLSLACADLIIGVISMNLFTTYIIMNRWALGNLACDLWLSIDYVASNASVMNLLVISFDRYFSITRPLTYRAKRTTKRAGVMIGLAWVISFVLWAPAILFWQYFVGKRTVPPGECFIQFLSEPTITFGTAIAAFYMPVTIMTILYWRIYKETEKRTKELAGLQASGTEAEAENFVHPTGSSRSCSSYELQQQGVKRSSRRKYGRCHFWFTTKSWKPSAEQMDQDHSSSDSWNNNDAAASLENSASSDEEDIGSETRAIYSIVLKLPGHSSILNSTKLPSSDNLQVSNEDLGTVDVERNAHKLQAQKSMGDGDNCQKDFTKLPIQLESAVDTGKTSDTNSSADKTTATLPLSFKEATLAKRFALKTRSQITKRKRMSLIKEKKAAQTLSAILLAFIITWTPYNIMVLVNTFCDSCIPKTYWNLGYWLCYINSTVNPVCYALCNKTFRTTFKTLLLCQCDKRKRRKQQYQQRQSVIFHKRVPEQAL
In turn, `CSc1ccc2c(c1)C(=O)Nc1cccnc1N2C(=O)CN1CCN(C)CC1` returned a Ki of 3.62 µM.
Molecule `NCCCC(=O)NCCN1CCN(CC(=O)N2c3ccccc3C(=O)Nc3cccnc32)CC1` came in with a Ki of 11.5 µM.
The molecule `CS(=O)(=O)N1CCN(CC(=O)N2c3ccccc3C(=O)Nc3cccnc32)CC1` gave a Ki of over 100 µM.
As to `CC(=O)N1CCN(CC(=O)N2c3ccccc3C(=O)Nc3cccnc32)CC1`, the Ki is over 100 µM.
`CC(C)(C)OC(=O)NCCCCCCN1CCN(CC(=O)N2c3ccccc3C(=O)Nc3cccnc32)CC1`: the Ki came to 0.046 µM.
`O=C1Nc2cccnc2N(C(=O)CN2CCN(CCCCN3C(=O)c4ccccc4C3=O)CC2)c2ccccc21`: the Ki was 0.12 µM.
`CN1CCN(CC(=O)N2c3ccc(S(N)(=O)=O)cc3C(=O)Nc3cccnc32)CC1` had a Ki of over 30 µM.
`NCCNC(=O)c1ccc(CN2CCN(CC(=O)N3c4ccccc4C(=O)Nc4cccnc43)CC2)cc1` yielded a Ki of 3.65 µM.
In turn, `CN1CCN(CC(=O)N2c3ccc(S(=O)(=O)NCCNC(=O)OC(C)(C)C)cc3C(=O)Nc3cccnc32)CC1` gave a Ki of over 30 µM.
On to `O=C1Nc2cccnc2N(C(=O)CN2CCN(CCO)CC2)c2ccccc21`, for which the affinity corresponds to a Ki of 9.5 µM.
In turn, `O=C1Nc2cccnc2N(C(=O)CN2CCN(C(=S)Nc3ccccc3)CC2)c2ccccc21` showed a Ki of over 100 µM.
`CC(C)(C)OC(=O)NCCCC(=O)NCCN1CCN(CC(=O)N2c3ccccc3C(=O)Nc3cccnc32)CC1` gave a Ki of 4.1 µM.
`CC(=O)NCCC(=O)NCCN1CCN(CC(=O)N2c3ccccc3C(=O)Nc3cccnc32)CC1` returned a Ki of over 100 µM.
For the molecule `CC(=O)NCCCC(=O)NCCN1CCN(CC(=O)N2c3ccccc3C(=O)Nc3cccnc32)CC1`, the Ki turned out to be 10.8 µM.
Take `O=C1Nc2cccnc2N(C(=O)CN2CCN(Cc3ccccc3)CC2)c2ccccc21`: the affinity corresponds to a Ki of 0.24 µM.
On to `CC(=O)NCCNS(=O)(=O)c1ccc2c(c1)C(=O)Nc1cccnc1N2C(=O)CN1CCN(C)CC1`, for which the Ki was over 30 µM.
Same read-out and setting: next, `O=C1Nc2cccnc2N(C(=O)CN2CCN(C(=O)c3ccccc3)CC2)c2ccccc21`: over 100 µM; `NCCN1CCN(CC(=O)N2c3ccccc3C(=O)Nc3cccnc32)CC1`: 1.97 µM.

Another assay addresses T1, Muscarinic acetylcholine receptor M2 (Rattus norvegicus, UniProt P10980).
T1 sequence (P10980 whole entry): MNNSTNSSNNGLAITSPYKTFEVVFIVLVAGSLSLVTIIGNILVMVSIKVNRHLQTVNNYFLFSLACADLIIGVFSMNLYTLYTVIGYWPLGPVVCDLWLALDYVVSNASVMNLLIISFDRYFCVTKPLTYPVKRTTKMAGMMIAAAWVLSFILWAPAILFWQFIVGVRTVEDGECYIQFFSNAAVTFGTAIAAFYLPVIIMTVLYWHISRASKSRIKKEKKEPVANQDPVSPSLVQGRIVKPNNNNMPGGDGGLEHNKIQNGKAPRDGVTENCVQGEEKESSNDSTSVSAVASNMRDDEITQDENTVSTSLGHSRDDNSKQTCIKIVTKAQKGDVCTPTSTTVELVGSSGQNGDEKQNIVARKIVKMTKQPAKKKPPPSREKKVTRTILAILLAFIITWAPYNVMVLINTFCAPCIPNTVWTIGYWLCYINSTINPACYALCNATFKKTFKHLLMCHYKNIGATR
Put plainly: Inhibition of binding of [3H]N-methylscopolamine to muscarinic acetylcholine receptor M2 of rat heart tissue membrane. The format is tissue-based. The procedure, abridged: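 Rat heart membranes (150–300 μg protein) incubated 90 min at 37 °C in DMEM-Hepes with 0.5 nM [3H]NMS and varied unlabeled analogue concentrations. Bound radioligand collected by rapid GF/B filtration, washed with ice-cold 0.9% NaCl, and scintillation counted. Nonspecific binding with 1 μM atropine subtracted. Ki values come from one to three determinations, each in triplicate.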
Take `CSc1ccc2c(c1)C(=O)Nc1cccnc1N2C(=O)CN1CCN(C)CC1`: affinity was put at a Ki of 11 µM.
The same measure, in the same setting: next, `NCCCC(=O)NCCN1CCN(CC(=O)N2c3ccccc3C(=O)Nc3cccnc32)CC1`: 6.34 µM.
`CS(=O)(=O)N1CCN(CC(=O)N2c3ccccc3C(=O)Nc3cccnc32)CC1`: the Ki is over 100 µM.
`CC(=O)N1CCN(CC(=O)N2c3ccccc3C(=O)Nc3cccnc32)CC1` gave a Ki of over 100 µM.
On the same count and under the same terms, then `CC(C)(C)OC(=O)NCCCCCCN1CCN(CC(=O)N2c3ccccc3C(=O)Nc3cccnc32)CC1`, with 0.0214 µM; and `O=C1Nc2cccnc2N(C(=O)CN2CCN(CCCCN3C(=O)c4ccccc4C3=O)CC2)c2ccccc21`, with 0.089 µM.
With `CN1CCN(CC(=O)N2c3ccc(S(N)(=O)=O)cc3C(=O)Nc3cccnc32)CC1`, the Ki is over 30 µM.
`NCCNC(=O)c1ccc(CN2CCN(CC(=O)N3c4ccccc4C(=O)Nc4cccnc43)CC2)cc1` gave an inhibitory constant (Ki) of 0.96 µM.
Consider `O=C1Nc2cccnc2N(C(=O)CN2CCN(CCO)CC2)c2ccccc21`, for which affinity was put at a Ki of 3.2 µM.
For `O=C1Nc2cccnc2N(C(=O)CN2CCN(C(=S)Nc3ccccc3)CC2)c2ccccc21`, the Ki is over 100 µM.
Molecule `CC(C)(C)OC(=O)NCCCC(=O)NCCN1CCN(CC(=O)N2c3ccccc3C(=O)Nc3cccnc32)CC1` yielded a Ki of 3.34 µM.
For the molecule `CC(=O)NCCC(=O)NCCN1CCN(CC(=O)N2c3ccccc3C(=O)Nc3cccnc32)CC1`, the Ki was 34.5 µM.
The same measure, in the same setting: next, `CC(=O)NCCCC(=O)NCCN1CCN(CC(=O)N2c3ccccc3C(=O)Nc3cccnc32)CC1`: 8.82 µM; `O=C1Nc2cccnc2N(C(=O)CN2CCN(Cc3ccccc3)CC2)c2ccccc21`: 0.24 µM.
The molecule `O=C1Nc2cccnc2N(C(=O)CN2CCN(C(=O)c3ccccc3)CC2)c2ccccc21` had a Ki of over 100 µM.
As to `NCCN1CCN(CC(=O)N2c3ccccc3C(=O)Nc3cccnc32)CC1`, affinity was put at a Ki of 3.04 µM.

The target of a further assay is T2, Muscarinic acetylcholine receptor M1 (Rattus norvegicus, UniProt P08482).
T2 sequence (P08482 whole entry): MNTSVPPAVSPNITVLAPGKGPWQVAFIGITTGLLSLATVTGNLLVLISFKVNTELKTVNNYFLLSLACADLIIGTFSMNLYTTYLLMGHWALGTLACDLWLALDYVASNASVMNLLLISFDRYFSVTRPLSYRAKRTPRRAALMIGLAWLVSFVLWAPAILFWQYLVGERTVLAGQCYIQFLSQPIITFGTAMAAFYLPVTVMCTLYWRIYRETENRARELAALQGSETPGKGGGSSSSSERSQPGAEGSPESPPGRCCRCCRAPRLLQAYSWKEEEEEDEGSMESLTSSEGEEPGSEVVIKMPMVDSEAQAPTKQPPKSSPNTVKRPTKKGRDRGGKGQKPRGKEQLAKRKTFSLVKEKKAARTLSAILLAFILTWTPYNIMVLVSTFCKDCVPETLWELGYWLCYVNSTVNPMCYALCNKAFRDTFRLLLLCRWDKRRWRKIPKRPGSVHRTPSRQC
Put plainly: Inhibition of binding of [3H]N-methylscopolamine to muscarinic acetylcholine receptor M1 of transfected rat A9L cells. The format is cell-based.
Regarding `CSc1ccc2c(c1)C(=O)Nc1cccnc1N2C(=O)CN1CCN(C)CC1`, the Ki was determined as 4.66 µM.
The molecule `NCCCC(=O)NCCN1CCN(CC(=O)N2c3ccccc3C(=O)Nc3cccnc32)CC1` displayed a Ki of 9.53 µM.
The same measure, in the same setting: next, `CS(=O)(=O)N1CCN(CC(=O)N2c3ccccc3C(=O)Nc3cccnc32)CC1`: over 100 µM; `CC(=O)N1CCN(CC(=O)N2c3ccccc3C(=O)Nc3cccnc32)CC1`: over 100 µM; `CC(C)(C)OC(=O)NCCCCCCN1CCN(CC(=O)N2c3ccccc3C(=O)Nc3cccnc32)CC1`: 0.0371 µM.
`O=C1Nc2cccnc2N(C(=O)CN2CCN(CCCCN3C(=O)c4ccccc4C3=O)CC2)c2ccccc21` gave a Ki of 0.17 µM.
On the same count and under the same terms, then `CN1CCN(CC(=O)N2c3ccc(S(N)(=O)=O)cc3C(=O)Nc3cccnc32)CC1`, with over 30 µM; and `NCCNC(=O)c1ccc(CN2CCN(CC(=O)N3c4ccccc4C(=O)Nc4cccnc43)CC2)cc1`, with 1.39 µM; and `CN1CCN(CC(=O)N2c3ccc(S(=O)(=O)NCCNC(=O)OC(C)(C)C)cc3C(=O)Nc3cccnc32)CC1`, with over 30 µM.
The molecule `O=C1Nc2cccnc2N(C(=O)CN2CCN(CCO)CC2)c2ccccc21` returned a Ki of 5.8 µM.
In the case of `O=C1Nc2cccnc2N(C(=O)CN2CCN(C(=S)Nc3ccccc3)CC2)c2ccccc21`, the Ki was over 100 µM.
`CC(C)(C)OC(=O)NCCCC(=O)NCCN1CCN(CC(=O)N2c3ccccc3C(=O)Nc3cccnc32)CC1`: the Ki came out at 4.8 µM.
The same measure, in the same setting: then `CC(=O)NCCC(=O)NCCN1CCN(CC(=O)N2c3ccccc3C(=O)Nc3cccnc32)CC1`, with 39.4 µM.
Take `CC(=O)NCCCC(=O)NCCN1CCN(CC(=O)N2c3ccccc3C(=O)Nc3cccnc32)CC1`: affinity was put at a Ki of 9.65 µM.
On the same count and under the same terms, next, `O=C1Nc2cccnc2N(C(=O)CN2CCN(Cc3ccccc3)CC2)c2ccccc21`: 0.33 µM.
`CC(=O)NCCNS(=O)(=O)c1ccc2c(c1)C(=O)Nc1cccnc1N2C(=O)CN1CCN(C)CC1` registered a Ki of over 30 µM.
For `O=C1Nc2cccnc2N(C(=O)CN2CCN(C(=O)c3ccccc3)CC2)c2ccccc21`, the Ki is over 100 µM.
For the molecule `NCCN1CCN(CC(=O)N2c3ccccc3C(=O)Nc3cccnc32)CC1`, the Ki amounted to 1.19 µM.

A further assay deals with T3, Muscarinic acetylcholine receptor M4 (Rattus norvegicus, UniProt P08485).
T3 sequence (P08485 whole entry): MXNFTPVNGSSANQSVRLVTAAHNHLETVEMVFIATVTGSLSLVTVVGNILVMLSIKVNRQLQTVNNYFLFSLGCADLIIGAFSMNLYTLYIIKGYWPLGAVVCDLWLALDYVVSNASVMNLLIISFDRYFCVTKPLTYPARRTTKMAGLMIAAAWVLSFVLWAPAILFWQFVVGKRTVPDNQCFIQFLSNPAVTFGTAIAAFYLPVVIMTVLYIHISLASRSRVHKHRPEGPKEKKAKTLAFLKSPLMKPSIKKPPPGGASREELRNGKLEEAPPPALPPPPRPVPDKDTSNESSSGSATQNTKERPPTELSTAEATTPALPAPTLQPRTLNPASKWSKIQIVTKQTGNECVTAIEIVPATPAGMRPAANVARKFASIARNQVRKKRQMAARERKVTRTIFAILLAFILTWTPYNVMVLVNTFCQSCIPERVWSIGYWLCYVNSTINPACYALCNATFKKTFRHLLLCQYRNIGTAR
Put plainly: Inhibition of binding of [3H]N-Methyl-scopolamine to muscarinic acetylcholine receptor M4 of rat […] NG108-15 cells. Format: cell-based.
In turn, `CS(=O)(=O)N1CCN(CC(=O)N2c3ccccc3C(=O)Nc3cccnc32)CC1` gave a Ki of over 100 µM.
The same measure, in the same setting: next, `CC(=O)N1CCN(CC(=O)N2c3ccccc3C(=O)Nc3cccnc32)CC1`: over 100 µM; `CC(C)(C)OC(=O)NCCCCCCN1CCN(CC(=O)N2c3ccccc3C(=O)Nc3cccnc32)CC1`: 0.0232 µM; `O=C1Nc2cccnc2N(C(=O)CN2CCN(CCCCN3C(=O)c4ccccc4C3=O)CC2)c2ccccc21`: 0.21 µM.
In the case of `NCCNC(=O)c1ccc(CN2CCN(CC(=O)N3c4ccccc4C(=O)Nc4cccnc43)CC2)cc1`, the Ki is 1.04 µM.
`O=C1Nc2cccnc2N(C(=O)CN2CCN(C(=S)Nc3ccccc3)CC2)c2ccccc21` had a Ki of over 100 µM.
On the same count and under the same terms, then `O=C1Nc2cccnc2N(C(=O)CN2CCN(Cc3ccccc3)CC2)c2ccccc21`, with 0.22 µM; and `O=C1Nc2cccnc2N(C(=O)CN2CCN(C(=O)c3ccccc3)CC2)c2ccccc21`, with over 100 µM; and `NCCN1CCN(CC(=O)N2c3ccccc3C(=O)Nc3cccnc32)CC1`, with 2.84 µM.
